ChEMBL document CHEMBL3856284, “Discovery, design and synthesis of 6H-anthra[1,9-cd]isoxazol-6-one scaffold as G9a inhibitor through a combination of shape-based virtual screening and structure-based molecular modification” (Bioorg Med Chem, 2016)

Legend:
[1] = Antiproliferative activity against human MCF7 cells assessed as inhibition of cell viability after 72 hrs by MTT assay; assay type: functional, cell-based; conditions: MCF7, 72 h
[2] = target: T1, Histone-lysine N-methyltransferase EHMT2 (Homo sapiens, UniProt Q96KQ7); assay: Inhibition of G9a (unknown origin) using biotinylated-histone H3 (1 to 21 residues)/S-adenosyl-methionine as substrate/methyl donor after 3 hrs by AlphaScreen assay
T1 sequence (Q96KQ7 whole entry): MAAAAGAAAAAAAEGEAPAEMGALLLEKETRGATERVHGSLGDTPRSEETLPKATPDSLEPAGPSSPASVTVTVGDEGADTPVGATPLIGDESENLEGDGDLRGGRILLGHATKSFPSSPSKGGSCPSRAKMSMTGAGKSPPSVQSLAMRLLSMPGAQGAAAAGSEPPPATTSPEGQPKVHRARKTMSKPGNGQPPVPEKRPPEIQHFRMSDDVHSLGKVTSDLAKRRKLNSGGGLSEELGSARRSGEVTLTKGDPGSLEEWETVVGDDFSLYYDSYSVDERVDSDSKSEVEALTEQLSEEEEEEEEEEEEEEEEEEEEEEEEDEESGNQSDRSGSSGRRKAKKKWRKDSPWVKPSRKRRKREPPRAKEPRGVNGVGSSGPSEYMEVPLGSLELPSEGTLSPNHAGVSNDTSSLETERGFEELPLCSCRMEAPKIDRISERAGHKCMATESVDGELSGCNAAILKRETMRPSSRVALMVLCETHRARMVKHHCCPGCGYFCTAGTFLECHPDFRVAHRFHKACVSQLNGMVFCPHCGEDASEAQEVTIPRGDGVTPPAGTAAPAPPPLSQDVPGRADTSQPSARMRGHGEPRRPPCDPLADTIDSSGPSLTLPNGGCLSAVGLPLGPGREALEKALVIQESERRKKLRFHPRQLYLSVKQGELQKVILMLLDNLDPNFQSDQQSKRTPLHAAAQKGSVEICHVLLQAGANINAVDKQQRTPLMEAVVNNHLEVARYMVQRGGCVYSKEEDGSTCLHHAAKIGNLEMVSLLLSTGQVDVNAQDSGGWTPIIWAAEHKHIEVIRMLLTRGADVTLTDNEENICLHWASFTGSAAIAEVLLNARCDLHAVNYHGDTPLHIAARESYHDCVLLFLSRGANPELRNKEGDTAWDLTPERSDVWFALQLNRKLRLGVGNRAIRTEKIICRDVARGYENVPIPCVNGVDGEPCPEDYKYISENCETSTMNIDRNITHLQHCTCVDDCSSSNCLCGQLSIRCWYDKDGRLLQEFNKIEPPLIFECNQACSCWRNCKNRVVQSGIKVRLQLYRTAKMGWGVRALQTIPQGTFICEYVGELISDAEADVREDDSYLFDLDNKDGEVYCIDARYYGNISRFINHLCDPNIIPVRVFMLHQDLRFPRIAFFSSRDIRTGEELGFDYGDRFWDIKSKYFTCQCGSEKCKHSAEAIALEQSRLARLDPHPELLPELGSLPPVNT
Procedure, shortened: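 AlphaScreen G9a assay. Compounds were first screened at 10 µM. IC50 came from concentration-response curves of ten escalating concentrations (0.1 nM–10 µM), using two independent experiments, reported as mean ± SD.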

[3] = Antiproliferative activity against human HCT116 cells assessed as inhibition of cell viability after 72 hrs by MTT assay; assay type: functional, cell-based; conditions: HCT-116, 72 h
[4] = Antiproliferative activity against human HepG2 cells assessed as inhibition of cell viability after 72 hrs by MTT assay; assay type: functional, cell-based; conditions: HepG2, 72 h
[5] = target: T1, Histone-lysine N-methyltransferase EHMT2; assay: Inhibition of G9a (unknown origin)

Row | IC50 [2] [µM] | EC50 [5] [µM] | SMILES | IC50 [1] [µM] | IC50 [3] [µM] | IC50 [4] [µM]
1 | 2.49 |  | CN1CCCN(c2cc(NCCN3CCCCC3)c3c4c(onc24)-c2ccccc2C3=O)CC1 | 5.08 | 3.96 | 6.21
2 | 4.84 |  | CN(C)CCNc1cc(N2CCN(C)CC2)c2noc3c2c1C(=O)c1ccccc1-3 | 10.8 | 18.2 | 28.6
3 | 2.68 |  | O=C1c2ccccc2-c2onc3c(N4CCN(c5ccccc5)CC4)cc(NCCN4CCCCC4)c1c23 | 1.22 | 5.32 | 10.4
4 | 39.2 |  | COc1ccc(Nc2cc(N3CCN(C)CC3)c3noc4c3c2C(=O)c2ccccc2-4)cc1 | > 200 | 140 | > 200
5 | 3.22 |  | O=C1c2ccccc2-c2onc3c(N4CCN(c5ccccc5)CC4)cc(NCCN4CCCC4)c1c23 | 3.77 | 4.28 | 10.8
6 | 3.47 |  | CN(C)CCNc1cc(N(C)C)c2noc3c2c1C(=O)c1ccccc1-3 | 16.6 | 30.7 | 12.3
7 |  |  | CCN1CCN(c2cc(Nc3ccccc3F)c3c4c(onc24)-c2ccccc2C3=O)CC1 | > 200 | > 200 | > 200
8 |  |  | COc1ccc(Nc2cc(N3CCCC3)c3noc4c3c2C(=O)c2ccccc2-4)cc1 | > 200 | > 200 | 66.7
9 | 1.87 |  | CN1CCN(c2cc(NCCN3CCCCC3)c3c4c(onc24)-c2ccccc2C3=O)CC1 | 8.37 | 4.56 | 8.34
10 | 4.57 |  | O=C1c2ccccc2-c2onc3c(N4CCN(c5ncccn5)CC4)cc(NCCN4CCCC4)c1c23 | 4.06 | 3.36 | 3.1
11 | 3.84 |  | CN(C)CCNc1cc(N2CCN(c3ncccn3)CC2)c2noc3c2c1C(=O)c1ccccc1-3 | 4.31 | 4.39 | 9.14
12 | 3.48 |  | CCN1CCN(c2cc(NCCN3CCCC3)c3c4c(onc24)-c2ccccc2C3=O)CC1 | 20.8 | 4.34 | 8.32
13 | 1.22 |  | O=C1c2ccccc2-c2onc3c(N4CCCC4)cc(NCCN4CCCC4)c1c23 | 10.8 | 7.46 | 24.9
14 |  |  | CCN1CCN(c2cc(Nc3ccc(C)cc3)c3c4c(onc24)-c2ccccc2C3=O)CC1 | > 200 | > 200 | > 200
15 | 3.96 |  | CN1CCCN(c2cc(NCCN3CCCC3)c3c4c(onc24)-c2ccccc2C3=O)CC1 | 8.26 | 3.2 | 9.35
16 | 3.75 |  | CN(C)CCNc1cc(N2CCCCC2)c2noc3c2c1C(=O)c1ccccc1-3 | 10.3 | 25.4 | 15.6
17 |  |  | COc1cc2c(NC3CCN(C(C)C)CC3)nc(C3CCCCC3)nc2cc1OCCCN1CCCC1 | 6.99 | 3.35 | 3.7
18 |  | 5 | COC(=O)c1ccc2c(c1)nc(NC(=O)c1ccccc1)n2CCCc1ccccc1 |  |  | 
19 |  |  | CCN1CCN(c2cc(Nc3ccc(OC)cc3)c3c4c(onc24)-c2ccccc2C3=O)CC1 | > 200 | > 200 | > 200
20 | 3.87 |  | CN(C)c1cc(NCCN2CCCC2)c2c3c(onc13)-c1ccccc1C2=O | 28 | 6.99 | 24.9
21 | 5.97 |  | CN(C)CCNc1cc(N2CCCC2)c2noc3c2c1C(=O)c1ccccc1-3 | 17.6 | 52.9 | 20.5
22 | 6.89 |  | CN1CCN(c2cc(NCCN3CCCC3)c3c4c(onc24)-c2ccccc2C3=O)CC1 | 13.9 | 6.23 | 27.8
23 | 2.98 |  | CN(C)c1cc(NCCCN2CCCC2)c2c3c(onc13)-c1ccccc1C2=O | 8.61 | 11.3 | 16.9
